Results as given in ChEMBL document CHEMBL1130100, “Stabilized analogs of thymopentin. 3. Evaluation of ketomethylene pseudopeptides for antiarthritic properties” (1997).
“And” between values parts separate entries of the source, which are not always exact repeats. Equal values may be shown once.

How the values were obtained:
Type in all cases: functional
Mus musculus [1] = test: 68 Extent of paw swelling after treatment with thymopentin-5 (TP-5) compound in the Mouse Type II collagen arthritis at a dosage of 0.001 mg/kg on day 30
How it was run: (§1)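 DBA/1 Lac mice immunized with bovine type II collagen (100 μg) in Freund's complete adjuvant at four to six back sites, then boosted ip (100 μg) on day 21. Dosing was iv in sterile saline every second day from day 19 through day 40, 12 mice per dose. Each hind paw was measured by caliper. Result given as % of untreated swelling after subtracting age-matched normal paw.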

Mus musculus [2] = test: On set and incidence of arthritis in the Mouse Type II collagen model at 0.5 dose mg/kg on day 40,expressed as number of mice treated out of 12 tested
How it was run: (§2)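 DBA/1 Lac mice sensitized with bovine type II collagen (100 μg) in Freund's complete adjuvant, ip boost (100 μg) on day 21. Freshly dissolved compound in sterile saline was given iv every second day, day 19 through day 40, groups of 12. A mouse was scored arthritic if erythema or edema was present on any digit, paw or appendage. Incidence reported as number positive of 12.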

Mus musculus [3] = test: On set and incidence of arthritis in the Mouse Type II collagen model at 0.5 dose mg/kg on day 37, expressed as number of mice treated out of 12 tested; how it was run: as §2
Mus musculus [4] = test: On set and incidence of arthritis in the Mouse Type II collagen model following 0.5 mg/kg on day 30.; how it was run: as §2
Mus musculus [5] = test: On set and incidence of arthritis in the Mouse Type II collagen model at 0.5 dose mg/kg on day 44, expressed as number of mice treated out of 12 tested; how it was run: as §2
Mus musculus [6] = test: Extent of paw swelling after treatment with thymopentin-5 (TP-5) compound in the Mouse Type II collagen arthritis at a dosage of 0.001 mg/kg on day 30; how it was run: as §1
Mus musculus [7] = test: Extent of paw swelling after treatment with thymopentin-5 (TP-5) compound in the Mouse Type II collagen arthritis at a dosage of 1.0 mg/kg on day 44; how it was run: as §1
Mus musculus [8] = test: On set and incidence of arthritis in the Mouse Type II collagen model at 0.5 dose mg/kg on day 40, expressed as ratio of number treated to that of control; how it was run: as §2
Mus musculus [9] = test: On set and incidence of arthritis in the Mouse Type II collagen model at 0.5 dose mg/kg on day 44, expressed as ratio of number treated to that of control; how it was run: as §2
Mus musculus [10] = test: On set and incidence of arthritis in the Mouse Type II collagen model at 0.5 dose mg/kg on day 37, expressed as ratio of number treated to that of control; how it was run: as §2
Mus musculus [11] = test: Extent of paw swelling after treatment with thymopentin-5 (TP-5) compound in mouse type II collagen arthritis at a dosage of 1.0 mg/kg on day 30; how it was run: as §1
Rattus norvegicus [12] = test: extent of paw swelling following treatment with the compound in the rat adjuvant arthritis model observed on day 12 at 0.50 mg/kg dose; details: dose 0.5 mg/kg
How it was run: (§3)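 Rat adjuvant arthritis with iv dosing every second day, starting 2 days before the adjuvant/antigen challenge. Initial doses ranged 0.05 to 0.50 mg/kg, eight rats per dose. Each hind paw was measured by caliper. Swelling minus age-matched normal paw, expressed as % of untreated animals.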

Mus musculus [13] = test: On set and incidence of arthritis in the Mouse Type II collagen model at 0.5 dose mg/kg on day 40, expressed as number of mice treated out of 12 tested; how it was run: as §2
Rattus norvegicus [14] = test: extent of paw swelling following treatment with the compound in the rat adjuvant arthritis model observed on day 16 at 0.50 mg/kg dose; details: dose 0.5 mg/kg; how it was run: as §3
Rattus norvegicus [15] = test: extent of paw swelling following treatment with the compound in the rat adjuvant arthritis model observed on day 19 at 0.50 mg/kg dose; details: dose 0.5 mg/kg; how it was run: as §3
Mus musculus [16] = test: On set and incidence of arthritis in the Mouse Type II collagen model at 0.5 dose mg/kg on day 40, expressed as ratio of number treated to that of control:12 animals tested; how it was run: as §2
Mus musculus [17] = test: Extent of paw swelling after treatment with thymopentin-5 (TP-5) compound in the Mouse Type II collagen arthritis at a dosage of 0.5 mg/kg on day 37; how it was run: as §1
Mus musculus [18] = test: Extent of paw swelling after treatment with thymopentin-5 (TP-5) compound in the Mouse Type II collagen arthritis at a dosage of 0.5 mg/kg on day 40; how it was run: as §1
Mus musculus [19] = test: Extent of paw swelling after treatment with thymopentin-5 (TP-5) compound in the Mouse Type II collagen arthritis at a dosage of 0.5 mg/kg on day 30; how it was run: as §1
Mus musculus [20] = test: Extent of paw swelling after treatment with thymopentin-5 (TP-5) compound in the Mouse Type II collagen arthritis at a dosage of 0.5 mg/kg on day 44; how it was run: as §1
Mus musculus [21] = test: Extent of paw swelling after treatment with thymopentin-5 (TP-5) compound in the Mouse Type II collagen arthritis at 1 mg/kg on day 30.; how it was run: as §1
Mus musculus [22] = test: On set and incidence of arthritis in the Mouse Type II collagen model at 0.5 dose mg/kg on day 37,expressed as number of mice treated out of 12 tested; how it was run: as §2
Rattus norvegicus [23] = test: extent of paw swelling following treatment with the compound in the rat adjuvant arthritis model observed on day 12 at 0.050 mg/kg dose; details: dose 0.05 mg/kg; how it was run: as §3
Rattus norvegicus [24] = test: extent of paw swelling following treatment with the compound in the rat adjuvant arthritis model observed on day 16 at 0.050 mg/kg dose; details: dose 0.05 mg/kg; how it was run: as §3
Rattus norvegicus [25] = test: extent of paw swelling following treatment with the compound in the rat adjuvant arthritis model observed on day 19 at 0.050 mg/kg dose; details: dose 0.05 mg/kg; how it was run: as §3
Mus musculus [26] = test: Extent of paw swelling after treatment with thymopentin-5 (TP-5) compound in the Mouse Type II collagen arthritis at a dosage of 0.501 mg/kg on day 40; details: dose 0.01 mg/kg; in the assay text read “0.01 mg/kg” for “0.501 mg/kg”; how it was run: as §1
Mus musculus [27] = test: Extent of paw swelling after treatment with thymopentin-5 (TP-5) compound in the Mouse Type II collagen arthritis at a dosage of 0.01 mg/kg on day 37; how it was run: as §1
Mus musculus [28] = test: Extent of paw swelling after treatment with thymopentin-5 (TP-5) compound in the Mouse Type II collagen arthritis at a dosage of 0.01 mg/kg on day 44; how it was run: as §1
Mus musculus [29] = test: Extent of paw swelling after treatment with thymopentin-5 (TP-5) compound in the Mouse Type II collagen arthritis at a dosage of 0.01 mg/kg on day 30; how it was run: as §1

Structure (SMILES): CCCC[C@@H](C(=O)N[C@@H](CC(=O)O)C(=O)N[C@H](C(=O)C[C@H](Cc1ccccc1)C(=O)O)C(C)C)N(C)C(=O)[C@@H](N)CCCN=C(N)N
- Paw swelling (Mus musculus [1]): 90%
- No. of mice (Mus musculus [2]): 7
- No. of mice (Mus musculus [3]): 7
- No. of mice (Mus musculus [4]): 7
- No. of mice (Mus musculus [5]): 8
- Paw swelling (Mus musculus [6]): 90% and 43%

Structure (SMILES): CCCC[C@H](NC(=O)[C@@H](N)CCCN=C(N)N)C(=O)N[C@@H](CC(=O)O)C(=O)C[C@H](C)C(=O)O
- Paw swelling (Mus musculus [7]): 100%
- No. of mice (Mus musculus [4]): 8
- No. of mice (Mus musculus [8]): 11
- No. of mice (Mus musculus [9]): 12
- No. of mice (Mus musculus [10]): 11

Structure (SMILES): CC(C)C(CC(=O)[C@H](CC(=O)O)NC(=O)C(CCCCN)NC(=O)[C@@H](N)CCCN=C(N)N)C(=O)NC(Cc1ccc(O)cc1)C(=O)O (some centres not stated)
- Paw swelling (Mus musculus [11]): 100%
- No. of mice (Mus musculus [4]): 8
- No. of mice (Mus musculus [8]): 12
- No. of mice (Mus musculus [9]): 12
- No. of mice (Mus musculus [10]): 11

Structure (SMILES): CC(C)C(CC(=O)[C@H](CC(=O)O)NC(=O)C(CCCCN)N(C)C(=O)[C@@H](N)CCCN=C(N)N)C(=O)N[C@@H](Cc1ccccc1)C(=O)O (some centres not stated)
- Paw swelling (Rattus norvegicus [12]): 0%
- No. of mice (Mus musculus [13]): 8
- Paw swelling (Mus musculus [11]; 1 mg/kg): 100% and 46% and 53%
- No. of mice (Mus musculus [3]): 4
- No. of mice (Mus musculus [4]): 6
- Paw swelling (Rattus norvegicus [14]): 80%
- Paw swelling (Rattus norvegicus [15]): 52%
- No. of mice (Mus musculus [5]): 8

Structure (SMILES): CC(C)[C@H](NC(=O)[C@H](CC(=O)O)NC(=O)[C@H](CCCCN)NC(=O)[C@@H](N)CCCN=C(N)N)C(=O)C[C@@H](Cc1ccccc1)C(=O)O
- No. of mice (Mus musculus [16]): 8
- Paw swelling (Mus musculus [17]): 100%
- Paw swelling (Mus musculus [18]): 93%
- Paw swelling (Mus musculus [19]): 100%
- Paw swelling (Mus musculus [20]): 53%
- No. of mice (Mus musculus [3]): 7
- No. of mice (Mus musculus [4]): 5
- No. of mice (Mus musculus [5]): 7

Structure (SMILES): CCCCC(CC(=O)[C@@H](N)CCCN=C(N)N)C(=O)N[C@@H](CC(=O)O)C(=O)NC(C(=O)N[C@@H](Cc1ccccc1)C(=O)O)C(C)C (some centres not stated)
- Paw swelling (Mus musculus [21]): 100%
- No. of mice (Mus musculus [4]): 3
- No. of mice (Mus musculus [8]): 7
- No. of mice (Mus musculus [9]): 8
- No. of mice (Mus musculus [10]): 7

Structure (SMILES): CCCCC(NC(=O)[C@H](CCCN=C(N)N)NC(C)=O)C(=O)N[C@@H](CC(=O)O)C(=O)NC(C(=O)C[C@@H](Cc1ccccc1)C(=O)O)C(C)C (some centres not stated)
- Paw swelling (Mus musculus [21]): 100%
- No. of mice (Mus musculus [22]): 11
- No. of mice (Mus musculus [13]): 11
- Paw swelling (Rattus norvegicus [23]): 0%
- No. of mice (Mus musculus [4]): 8
- No. of mice (Mus musculus [5]): 12
- Paw swelling (Rattus norvegicus [24]): 100%
- Paw swelling (Rattus norvegicus [25]): 100%

Structure (SMILES): CC(C)[C@H](NC(=O)[C@H](CC(=O)O)NC(=O)[C@@H]1CCCN1C(=O)[C@@H](N)CCCN=C(N)N)C(=O)C[C@@H](Cc1ccccc1)C(=O)O (stereo in doubt; 1b-A)
- Paw swelling (Mus musculus [26]): 60%
- Paw swelling (Mus musculus [27]): 72%
- No. of mice (Mus musculus [13]): 9
- No. of mice (Mus musculus [4]; 0.5 mg/kg): 8
- Paw swelling (Mus musculus [28]): 47%
- No. of mice (Mus musculus [5]): 9
- Paw swelling (Mus musculus [29]): 62%
